The test system of experiment [1] is Mus musculus. Put plainly: Activation of AMPK in C57BL/6J mouse skeletal muscle assessed as increase of PGC-1alpha transcription at 500 mg/kg, sc after 2 hrs by RT-qPCR analysis. The following applies: Muscle tissue.
Experiment [2] deals with H4IIE. Briefly: Increase of AMPK phosphorylation at Thr172 in rat H4IIE cells at 5 to 10 uM after 1 hr by ELISA. It counts as cell-based. An outline of the steps: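 Confluent H4IIE cells in 96-well plates were starved overnight in serum-free DMEM (1 g/L glucose), then treated 1 h at 37 °C. Cells were fixed in 4% formaldehyde and endogenous peroxidase quenched with H2O2. Plates were blocked with 10% FBS and probed overnight at 4 °C with anti-p-AMPKα (Thr172), then with HRP secondary and TMB read-out. Mean ± SE, n = 4; Dunnett's test against basal.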

Experiment [3] addresses 5'-AMP-activated protein kinase catalytic subunit alpha-1 (Rattus norvegicus) (UniProt P54645). Put plainly: Increase of AMPKalpha phosphorylation at Thr172 in rat H4IIE cells after 1 hr by Western blot analysis. The experiment is classed as cell-based. An outline of the steps: (§1)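 H4IIE cells grown in 1 g/L glucose DMEM, serum-starved overnight, then treated 1 h; 2 mM AICAR served as reference. Lysates (50−100 μg protein) were run on 7.5% SDS-PAGE and immunoblotted for p-AMPKα (Thr172), p-ACC (Ser79), total AMPKα and total ACC.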

Experiment [4] has the same target. Briefly: Activation of AMPKalpha in rat H4IIE cells assessed as ACC phosphorylation at Ser79 after 1 hr by Western blot analysis. The experiment is classed as cell-based. The procedure, abridged:
as §1
A general note: In western blotting, separated proteins are transferred to a membrane and probed.

The target in experiment [5] is AMP-activated protein kinase, AMPK (Homo sapiens) (UniProt P54646+O43741+P54619+Q9UGJ0+Q9Y478+Q13131+Q9UGI9). Briefly: Activation of AMPK in LKB1-deficient human HeLa cells at 10 to 100 uM after 1 hr by Western blot analysis. It counts as cell-based.
Experiment [6] is filed under the species Rattus norvegicus. Put plainly: Inhibition of rat liver mitochondrial respiratory chain complex 1 assessed as reduction of oxygen consumption at stage 4 in presence of glutamate and malate. An outline of the steps: (§2)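 Liver mitochondria from Wistar rats were isolated by differential centrifugation in sucrose/Tris-MOPS/EGTA at pH 7.4, with respiratory control ratio 5−7. O2 uptake was measured with a Clark electrode, State 3/4 induced by 100 μM ADP. Complex I substrate was 5 mM glutamate plus 2.5 mM malate; complex II substrate was 5 mM succinate plus 2 μM rotenone. Dose−response run; mean ± SE, n = 3.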

Experiment [7] concerns H4IIE. Briefly: Activation of AMPK in rat H4IIE cells assessed as increase of ADP level by spectrophotometric analysis. The experiment is classed as cell-based. The procedure, abridged:
(§3)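 Serum-starved H4IIE hepatoma cells, differentiated C2C12 myotubes and differentiated 3T3-L1 adipocytes were exposed 1, 2 and 2 h respectively. Cells were lysed in Tris/SDS/glycerol, nuclease-digested, perchloric acid-extracted and neutralized. ATP, ADP and AMP were separated by C18 HPLC in phosphate buffer at pH 6.2, 40 °C, with detection at […]. AMP/ATP and ADP/ATP ratios were calculated from these levels; mean ± SE, n = 3.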

Experiment [8] has as its target 5'-AMP-activated protein kinase catalytic subunit alpha-1 (Mus musculus) (UniProt Q5EG47). Briefly: Increase of AMPKalpha phosphorylation at Thr172 in mouse 3T3L1 cells at 10 uM after 2 hrs by Western blot analysis. The following applies: 3T3-L1. It counts as cell-based. An outline of the steps:
(§4)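 Cells were starved, then treated 2 h with 2 mM AICAR as reference. C2C12 cells were myotubes differentiated 4 days in 2% horse serum. 3T3-L1 cells were adipocytes differentiated with insulin, dexamethasone and IBMX and used at days 10−14. Lysates were immunoblotted on 7.5% SDS-PAGE for p-AMPKα (Thr172), p-ACC (Ser79), total AMPKα and total ACC.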

Experiment [9] concerns C2C12. Briefly: Activation of AMPK in mouse C2C12 cells assessed as increase of ADP/ATP ratio level after 2 hrs by spectrophotometric analysis. The experiment is classed as cell-based. An outline of the steps: as §3
The test system of experiment [10] is Mus musculus. Briefly: Activation of AMPK in C57BL/6J mouse liver assessed as phosphorylated ACC level at 200 mg/kg, po after 2 hrs by Western blot analysis. Further details: dose 200 mg/kg. The experiment is classed as functional, organism-based. An outline of the steps:
(§5)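 Male C57BL/6J mice (10 weeks), fasted 4 h, given a single oral dose of 200 mg/kg in 0.5% carboxymethyl cellulose with 0.5% polyoxyethylene sorbitan. Dissected under chloral hydrate anesthesia (500 mg/kg ip) 2 h later. Liver, epididymal white adipose and quadriceps were homogenized in RIPA buffer and immunoblotted for p-AMPKα (Thr172) and p-ACC (Ser79). Signals normalized to α-tubulin; mean ± SE, 5 mice; Student's t test against vehicle.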

The test system of experiment [11] is 3T3-L1. Put plainly: Activation of AMPK in mouse 3T3L1 cells assessed as increase of ADP level by spectrophotometric analysis. It counts as cell-based. The procedure, abridged: as §3
For experiment [12], the system named is C2C12. Briefly: Activation of AMPK in mouse C2C12 cells assessed as increase of ADP level by spectrophotometric analysis. It counts as cell-based. The procedure, abridged:
as §3

For experiment [13], the system named is Mus musculus. Put plainly: Activation of AMPK in C57BL/6J mouse skeletal muscle assessed as increase of PGC-1alpha transcription at 100 to 200 mg/kg, po after 2 hrs by RT-qPCR analysis. The following applies: Muscle tissue. A general note: In qPCR the cycle at which signal appears reflects the starting amount.
Experiment [14] deals with H4IIE. Put plainly: Activation of AMPK in rat H4IIE cells assessed as increase of AMP/ATP ratio level after 1 hr by spectrophotometric analysis. It counts as cell-based. An outline of the steps: as §3
Experiment [15] has as its system C2C12. Briefly: Activation of AMPK in mouse C2C12 cells assessed as decrease of ATP level by spectrophotometric analysis. It counts as cell-based. An outline of the steps: as §3
Experiment [16] deals with Mus musculus. Briefly: Activation of AMPK in C57BL/6J mouse liver at 200 mg/kg, po after 2 hrs by Western blot analysis. It counts as functional, organism-based. Further details: dose 200 mg/kg. An outline of the steps:
as §5

Experiment [17] is filed under the species Rattus norvegicus. Put plainly: Inhibition of rat liver mitochondrial respiratory chain complex 2 assessed as reduction of oxygen consumption at stage 4 in presence of succinate and rotenone. The procedure, abridged: as §2
For experiment [18], the species on record is Rattus norvegicus. Briefly: Inhibition of rat liver mitochondrial respiratory chain complex 1 assessed as reduction of oxygen consumption at stage 4 at 10 uM in presence of glutamate and ADP. An outline of the steps:
as §2

Experiment [19] concerns Mus musculus. Put plainly: Activation of AMPK in glucose loaded C57BL/6J mouse assessed as decrease of AUC of blood glucose level at 500 mg/kg, po after 1 hr by oral glucose tolerance test. It counts as functional, organism-based. Set-up: dose 500 mg/kg.
Experiment [20] relates to H4IIE. Briefly: Activation of AMPK in rat H4IIE cells assessed as increase of ADP/ATP ratio level after 1 hr by spectrophotometric analysis. The experiment is classed as cell-based. The procedure, abridged: as §3
Experiment [21] concerns the target 5'-AMP-activated protein kinase catalytic subunit alpha-1 (Mus musculus) (UniProt Q5EG47). Briefly: Increase of AMPKalpha phosphorylation at Thr172 in mouse C2C12 cells at 5 uM after 2 hrs by Western blot analysis. It counts as cell-based. An outline of the steps: as §4
Experiment [22] has as its system C2C12. Briefly: Activation of AMPK in mouse C2C12 cells assessed as increase of AMP level by spectrophotometric analysis. It counts as cell-based. An outline of the steps:
as §3

The target in experiment [23] is 5'-AMP-activated protein kinase catalytic subunit alpha-1 (Rattus norvegicus) (UniProt P54645). Put plainly: Increase of AMPKalpha phosphorylation at Thr172 in rat H4IIE cells at 0.3 uM after […] by Western blot analysis. The experiment is classed as cell-based.
5'-AMP-activated protein kinase catalytic subunit alpha-1 (Rattus norvegicus), sequence (P54645 whole entry): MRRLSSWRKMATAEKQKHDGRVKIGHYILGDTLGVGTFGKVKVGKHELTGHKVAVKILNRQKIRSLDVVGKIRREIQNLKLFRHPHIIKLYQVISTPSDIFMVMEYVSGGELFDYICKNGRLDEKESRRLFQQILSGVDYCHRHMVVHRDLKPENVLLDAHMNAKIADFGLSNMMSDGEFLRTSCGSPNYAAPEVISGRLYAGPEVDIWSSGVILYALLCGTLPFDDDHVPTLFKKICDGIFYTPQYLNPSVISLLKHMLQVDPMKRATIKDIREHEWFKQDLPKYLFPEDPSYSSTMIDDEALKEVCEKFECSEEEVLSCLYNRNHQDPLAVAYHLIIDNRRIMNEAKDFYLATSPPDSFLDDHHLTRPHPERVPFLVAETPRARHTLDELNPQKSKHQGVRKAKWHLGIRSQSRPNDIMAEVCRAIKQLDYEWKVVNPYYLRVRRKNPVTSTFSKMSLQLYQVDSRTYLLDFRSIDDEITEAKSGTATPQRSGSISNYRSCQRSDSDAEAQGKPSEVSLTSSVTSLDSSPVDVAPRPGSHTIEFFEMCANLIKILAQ
Experiment [24] deals with Mus musculus. Put plainly: Activation of AMPK in C57BL/6J mouse white adipose tissue assessed as phosphorylated ACC level at 200 mg/kg, po after 2 hrs by Western blot analysis. It counts as functional, organism-based. Set-up: dose 200 mg/kg. The procedure, abridged:
as §5

The test system of experiment [25] is C2C12. Put plainly: Activation of AMPK in mouse C2C12 cells assessed as increase of AMP/ATP ratio level after 2 hrs by spectrophotometric analysis. The experiment is classed as cell-based. The procedure, abridged: as §3
Experiment [26] concerns Mus musculus. Put plainly: Activation of AMPK in glucose loaded C57BL/6J mouse assessed as decrease of AUC of blood glucose level at 100 to 200 mg/kg, po after 1 hr by oral glucose tolerance test. It counts as functional, organism-based. An outline of the steps: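 Male C57BL/6J mice, fasted 15 h, dosed orally at 100 or 200 mg/kg. Glucose (1 M solution, 1 g/kg) given orally 60 min later. Tail-vein blood glucose read at 0, 15, 30, 45, 60, 90 and 120 min, and AUC calculated from the curve. Mean ± SE, 5 mice; one-way ANOVA with Dunnett's test against vehicle.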

Experiment [27] has as its system 3T3-L1. Put plainly: Activation of AMPK in mouse 3T3L1 cells assessed as decrease of ATP level by spectrophotometric analysis. The experiment is classed as cell-based. An outline of the steps: as §3
Experiment [28] concerns H4IIE. Put plainly: Activation of AMPK in rat H4IIE cells assessed as decrease of ATP level by spectrophotometric analysis. It counts as cell-based. An outline of the steps: as §3
The test system of experiment [29] is H4IIE. Briefly: Activation of AMPK in rat H4IIE cells assessed as increase of AMP level by spectrophotometric analysis. It counts as cell-based. An outline of the steps:
as §3

For experiment [30], the system named is 3T3-L1. Briefly: Activation of AMPK in mouse 3T3L1 cells assessed as increase of ADP/ATP ratio level after 2 hrs by spectrophotometric analysis. It counts as cell-based. An outline of the steps:
as §3

For experiment [31], the system named is Mus musculus. Put plainly: Activation of AMPK in C57BL/6J mouse skeletal muscle at 200 mg/kg, po after 2 hrs by Western blot analysis. The experiment is classed as functional, organism-based. Further details: dose 200 mg/kg. The following applies: Muscle tissue. The procedure, abridged:
as §5

For experiment [32], the system named is Mus musculus. Briefly: Activation of AMPK in C57BL/6J mouse white adipose tissue at 200 mg/kg, po after 2 hrs by Western blot analysis. The experiment is classed as functional, organism-based. Further details: dose 200 mg/kg. An outline of the steps: as §5
The test system of experiment [33] is 3T3-L1. Briefly: Activation of AMPK in mouse 3T3L1 cells assessed as increase of AMP level by spectrophotometric analysis. The experiment is classed as cell-based. The procedure, abridged: as §3
For experiment [34], the system named is 3T3-L1. Briefly: Activation of AMPK in mouse 3T3L1 cells assessed as increase of AMP/ATP ratio level after 2 hrs by spectrophotometric analysis. The experiment is classed as cell-based. An outline of the steps:
as §3

Calls of active or inactive are those of the source. No cut-off for these calls is given here.

5'-AMP-activated protein kinase catalytic subunit alpha-1 (Mus musculus), sequence (Q5EG47 whole entry): as the sequence (P54645 whole entry) above, with T269A, E518D counted along it

In the case of `NC(=O)c1ncn([C@@H]2O[C@H](CO)[C@@H](O)[C@H]2O)c1N`, the result in the experiment on Mus musculus [1] was Active.

Take `C/C=C(/C)C(=O)O[C@@H]1CCC2=CC(=O)C(=C(C)C)C[C@]2(C)[C@H]1C`: the outcome in the experiment with H4IIE [2] was Active.

In the case of `C=C(C)[C@@H]1C[C@@]2(C)C(=CC1=O)CC[C@@H](OC(=O)/C(C)=C\C)[C@@H]2C`, the Activity result (in [3]; in [4]; in the experiment with H4IIE [7]; in the experiment with C2C12 [9]; in the experiment with 3T3-L1 [11]; in the experiment with C2C12 [12]) was “Dose-dependent effect” throughout. Besides, the Activity result in the experiment with H4IIE [14], with C2C12 [15], in the experiment on H4IIE [20], in the experiment with C2C12 [22], with C2C12 [25] and in the experiment with 3T3-L1 [27] was “Dose-dependent effect” each time. Besides, the Activity result with H4IIE [28], in the experiment with H4IIE [29], in the experiment with 3T3-L1 [30], with 3T3-L1 [33] and with 3T3-L1 [34] was “Dose-dependent effect” throughout. The result (in experiment [5]; in experiment [8]; with Mus musculus [10]; in the experiment with H4IIE [2]; in the experiment with Mus musculus [13]; in the experiment on Mus musculus [16]) was Active. The outcome (in the experiment with Mus musculus [19]; in experiment [21]; in [23]; in the experiment with Mus musculus [24]; with Mus musculus [26]; in the experiment with Mus musculus [31]) was Active. Moreover, the result with Mus musculus [32] was Active. For the same compound, the inhibition result in the experiment listed under Rattus norvegicus [6] is “Dose-dependent effect”. Moreover, the inhibition entry in the experiment listed under Rattus norvegicus [17] is “inactive”. The inhibition entry in the experiment filed under Rattus norvegicus [18] is “Active”.
